{"data": "Published values from different studies", "target": "Dual specificity protein kinase CLK3 (CLK3, Homo sapiens, UniProt P49761)", "note": "Each line is one published result; the experiments were not run side by side."}
{"SMILES": "Nc1ncc(-c2nc(N3CCOCC3)nc(N3CCOCC3)n2)c(C(F)F)n1", "test": "binding, competition with immobilised ligand", "conditions": "10 µM", "measurement": "remaining binding", "value": "90%"}
{"SMILES": "C#Cc1n[nH]c2c(-c3cn([C@@H](C)c4ccccn4)c(=O)[nH]c3=O)cc(F)cc12", "test": "enzyme activity, inhibitor", "conditions": "0.1 µM", "measurement": "inhibition", "value": "0.7%"}
{"SMILES": "Cn1cc(-c2cc(F)cc(N3CCn4c(cc5c4CCCC5)C3=O)c2CO)cc(Nc2ccc(N3CCN(C4COC4)CC3)cn2)c1=O", "test": "enzyme activity, inhibitor", "conditions": "0.1 µM", "measurement": "inhibition", "value": "11%"}
{"SMILES": "COc1ncccc1-c1cnn2ccc(N3CCN(C(=O)OC(C)C)CC3)nc12", "test": "binding, competition with immobilised ligand", "conditions": "1 µM", "measurement": "remaining binding", "value": "78%"}
{"SMILES": "CCn1cnc2c(Nc3cccc(Cl)c3)nc(N[C@H]3CCCC[C@H]3N)nc21", "test": "enzyme activity, inhibitor", "conditions": "0.5 µM", "measurement": "remaining activity", "value": "99.8%"}
{"SMILES": "N#CC1(c2ccccn2)CCN(Cc2cc(C(=O)O)c(=O)n3ccccc23)CC1", "test": "cell-free assay, competition with immobilised ligand", "conditions": "1 µM", "measurement": "remaining binding", "value": "100%"}
{"SMILES": "Cn1cc(-c2cccc(N3CCc4c(sc5c4CC(C)(C)C5)C3=O)c2CO)cc(Nc2ccncn2)c1=O", "test": "enzyme activity, inhibitor", "conditions": "1 µM", "measurement": "inhibition", "value": "4%"}
{"SMILES": "Cn1cncc1[C@@](O)(COc1ccc(C#N)cc1-c1ccc(OC(F)(F)F)cc1)c1ccc(C#N)cc1", "test": "cell-free assay, competition with immobilised ligand", "conditions": "1 µM", "measurement": "remaining binding", "value": "100%"}
{"SMILES": "COc1cc(Nc2ncc(F)c(Nc3ccc4c(n3)NC(=O)C(C)(C)O4)n2)cc(OC)c1OC", "test": "binding, competition with immobilised ligand", "conditions": "10 µM", "measurement": "inhibition", "value": "78%"}
{"SMILES": "Cc1nn(C)cc1-c1nc2c(N3CCN(Cc4ccc(Cl)cc4)CC3)c(Cl)cnc2[nH]1", "test": "binding, competition with immobilised ligand", "conditions": "1 µM", "measurement": "remaining binding", "value": "88%"}
{"SMILES": "CC(C)(C)c1cc(C=C(C#N)C#N)cc(Br)c1O", "test": "enzyme activity, inhibitor", "conditions": "0.5 µM", "measurement": "remaining activity", "value": "122%"}
